Compound activity (PubChem BioAssay)
Only some compounds are listed: those with a hit (about 1.8% of all), similar ones and a draw of the others.
M4 PAM = human M4 muscarinic receptor positive allosteric modulators, primary screen, CHO-K1 cells, Fluo-8 calcium fluorescence; Muscarinic acetylcholine receptor M4 (Homo sapiens), P08173; CHO-K1 hM4/Gqi5, ACh EC20; 0% = ACh EC20, 100% = maximal ACh; activation, % at 3 µM; actives 0.4% (n = 360,000);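 active = activation above its plate's cutoff, the mean activation of sample wells plus 3 SD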
M4 ag = human M4 muscarinic receptor agonists, primary screen, CHO-K1 cells, Fluo-8 calcium fluorescence | Muscarinic acetylcholine receptor M4 (Homo sapiens), P08173 | CHO-K1 hM4/Gqi5; vehicle 0%, full acetylcholine response 100% | activation, % at 3 µM | actives 0.14% (n = 360,000);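 active = activation above the run mean over all test wells plus 3 SD, cut at about 32% in these data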;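 also: peak over basal fluorescence ratio per well then scaled between controls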
M5 PAM = human M5 muscarinic receptor positive allosteric modulators, primary screen, CHO-K1 cells, Fluo-8 calcium fluorescence; activation, % at 3 µM; actives 0.3% (n = 360,000); CHO-K1 hM5, ACh EC20 PAM; 0% = ACh EC20, 100% = ACh EC100; Muscarinic acetylcholine receptor M5 (Homo sapiens), P08912;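 active = activation above the run cutoff, the mean activation of all test compounds plus 3 SD, cut at about 18% in these data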
Target sequence (P08912 whole entry, looked up): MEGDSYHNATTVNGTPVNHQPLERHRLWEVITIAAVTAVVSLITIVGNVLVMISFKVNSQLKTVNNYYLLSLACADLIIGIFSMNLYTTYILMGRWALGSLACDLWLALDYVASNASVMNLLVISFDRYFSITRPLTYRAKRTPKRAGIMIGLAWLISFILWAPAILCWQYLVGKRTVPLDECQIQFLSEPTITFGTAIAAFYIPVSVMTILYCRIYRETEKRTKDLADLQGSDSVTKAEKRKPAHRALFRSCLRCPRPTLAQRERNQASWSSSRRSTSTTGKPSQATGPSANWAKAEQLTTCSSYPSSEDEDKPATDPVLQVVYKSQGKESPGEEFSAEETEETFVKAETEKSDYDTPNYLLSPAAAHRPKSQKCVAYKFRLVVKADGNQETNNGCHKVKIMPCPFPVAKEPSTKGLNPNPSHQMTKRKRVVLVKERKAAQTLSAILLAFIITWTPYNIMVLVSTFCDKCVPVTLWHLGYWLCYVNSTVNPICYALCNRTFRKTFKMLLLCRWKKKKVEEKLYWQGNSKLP
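Assay system – human M5 receptor in CHO-K1 cells · Read-out – % activation, ACh-normalized · Technique – Fluo-8 calcium fluorescence · Dosing – single-point, 3 µM nominal · Incubation – Fluo-8 loading 80 min at 37 °C plus 30 min room temperature · Repeats – singlicate, one well per test compound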
CHRM5 agonist = human M5 muscarinic receptor agonists, primary screen, CHO-K1 cells, Fluo-8 calcium fluorescence. Muscarinic acetylcholine receptor M5 (Homo sapiens), P08912. CHO-K1 hM5 cells; 0% DMSO wells, 100% maximal acetylcholine response. activation, % at 3 µM. actives 0.19% (n = 360,000);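 active = activation above the run's mean over test compounds plus 3 SD, cut at about 23% in these data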;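 also: signal is peak over basal fluorescence ratio across the kinetic read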
M4 antag = human M4 muscarinic receptor antagonists, primary screen, CHO cells, Fluo-8 calcium fluorescence; CHO-hM4 cells, ACh EC80; actives 0.73% (n = 360,000); AID 624125, 2012; Muscarinic acetylcholine receptor M4 (Homo sapiens), P08173; inhibition, % at 3 µM;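 active = inhibition above its plate's cutoff, the mean inhibition of sample wells plus 3 SD, cut at about 27% in these data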
M5 antag = human M5 muscarinic receptor antagonists, primary screen, CHO cells, Fluo-8 calcium fluorescence | actives 0.59% (n = 360,000) | Muscarinic acetylcholine receptor M5 (Homo sapiens), P08912 | inhibition, % at 3 µM | CHO-hM5 cells, ACh EC80;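 active = inhibition above a per-plate cutoff, the mean of that plate's test compounds plus 3 SD, cut at about 27% in these data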
Hits are given with their value; i = inactive.

SMILES | M4 PAM | M4 ag | M5 PAM | CHRM5 agonist | M4 antag | M5 antag
COc1ccc(NC(=O)CN(C)C(=O)CCC2CCCC2)cc1 | i | i | i | i | i | 30
Cn1nc(C(C)(C)C)c([N+](=O)[O-])c1C(=O)Nc1ccccc1 | i | i | i | i | i | i
O=C(CC1CCCCC1)NCc1ccccn1 | i | i | i | i | i | i
CCOC(=O)CS(=O)(=O)CC(=O)Nc1ccc([N+](=O)[O-])cc1OC | i | i | 20 | i | i | i
CC1CCC(C(C)C)C(OC(=O)C[n+]2cc(-c3ccc(Cl)cc3)n3c2CCCCC3)C1 (stereo unspecified) | i | i | i | i | i | 75
c1ccc(COc2ncnc3c2ncn3CCCN2CCN(Cc3cccc4ccccc34)CC2)cc1 | i | i | i | i | i | i
Cc1ccc(S(=O)(=O)Nc2cccc3ncccc23)s1 | i | i | i | i | 28 | i
CC(=O)Nc1nc(-c2ccc([N+](=O)[O-])cc2)cs1 | i | i | i | i | i | i
CCN(CC)CCNC(=O)c1ccc(NC(=O)c2cc(S(=O)(=O)N3CCCCC3)ccc2C)cc1 | i | i | i | i | 69.5 | 36.4
COc1ccc(C(=O)COC(=O)C(CCSC)NS(=O)(=O)c2ccc(Cl)cc2)cc1 (stereo unspecified) | i | i | i | i | 27 | i
Cc1onc(-c2c(Cl)cccc2Cl)c1C(=O)N1CCc2ccccc21 | i | i | i | i | 38 | i
O=C1NC(=S)NC1(c1ccccc1)c1ccccc1 | i | i | i | i | 41 | i
O=C(Nc1ccc(Br)cc1)c1ccc(F)c(S(=O)(=O)NCc2cccs2)c1 | i | i | i | i | i | 38
Cc1ccc(S(=O)(=O)c2ccc(C)cc2)cc1 | i | i | i | i | i | i
Cc1cccc(N(CC(=O)N2CCCC2)S(C)(=O)=O)c1 | i | i | i | i | i | i
CC(C)c1cc(C(=O)Nc2cc(Br)ccc2O)no1 | i | i | i | i | i | 33.9
O=c1ccc2cc(O)c(O)cc2o1 | i | i | i | 24.9 | i | i
CCCN(C(=O)CSc1ncnc2sccc12)c1c(N)n(Cc2ccccc2)c(=O)[nH]c1=O | i | i | i | i | i | i
Cc1cc(C(=O)N2CCC(C)(C(=O)NS(=O)(=O)C3CC3)C2)n(C(C)(C)C)n1 (stereo unspecified) | i | i | i | i | i | i
O=C1c2cccc3c(N4CCCCC4)ccc(c23)C(=O)N1c1cccc(O)c1 | i | 41 | i | 141 | 36 | 37
Cc1cc(C)nc(NN2C(=O)/C(=C/c3ccccc3)SC2=S)n1 | i | i | i | i | i | i
CC(=O)Nc1ccc(-c2ccnc3c2CC(C(=O)Nc2cccc(Oc4ccccc4)c2)O3)cc1 (stereo unspecified) | i | i | i | i | i | i
O=C1NC(=O)C(=C2CCOC2=O)N1 | i | i | i | i | i | i
Cc1ccc(-c2nc(CS(=O)CC(=O)NCCCN3CCN(Cc4ccccc4)CC3)c(C)o2)cc1 (stereo unspecified) | i | i | i | i | i | i
CCOC(=O)/C=c1\s/c(=C(\C#N)C(N)=O)n(-c2ccccc2)c1=O | i | i | i | i | i | i
SMILES | M4 PAM | M4 ag | M5 PAM | CHRM5 agonist | M4 antag | M5 antag
CSCCC(NC(=O)COc1ccccc1)C(=O)N1CCN(c2ccccc2Cl)CC1 (stereo unspecified) | i | i | i | i | i | i
CN1C(=O)/C(=C/c2ccccc2OCc2ccc(F)cc2)N(C)C1=S | i | i | i | i | 97.1 | 77.4
CC(CC(=O)N1CCc2ccccc21)n1cccn1 (stereo unspecified) | i | i | i | i | i | i
O=C(c1ccc2c(=O)n3c(nc2c1)CCCCC3)N1CCc2ccccc21 | i | i | i | i | i | i
CCc1ccc(NC(=O)CS(=O)CC(=O)Nc2ccc(F)cc2F)cc1 (stereo unspecified) | 31 | i | i | i | i | i
COC(=O)[C@H](Cc1ccccc1)NC(=O)NCCc1ccc(F)cc1 | i | i | i | i | i | 30.0
CCOc1cc(-c2nc3ccccc3s2)ccc1O | i | i | i | i | 31 | i
CC(C)N1CCC(NC(=O)Nc2ccc3c(c2)OCO3)CC1 | i | i | i | i | i | i
CCCCOC(=O)CSc1nc(N)c(C#N)c(-c2ccc(OC)cc2)c1C#N | i | i | 23 | i | i | i
CCOC(=O)/C(=C/C=C1\Sc2cc(OCC)c(OCC)cc2N1CC)C(C)=O | i | i | i | 147 | i | 36
CCCC(=O)Nc1nc2ccc(S(=O)(=O)N3CCCCC3)cc2s1 | i | i | i | i | i | i
COc1ccc(NC(=O)c2cn(-c3ccccc3)nc2-c2ccncc2)cc1 | i | i | i | i | i | i
Cc1cc(N/N=C/c2ccc(O)cc2O)nc(-c2ccccc2O)n1 | i | i | i | i | 29.9 | i
C[C@H](CO)N1C[C@H](C)[C@@H](CN(C)S(=O)(=O)c2cccs2)Oc2ccc(NC(=O)CCC(F)(F)F)cc2C1=O | i | i | i | i | 29 | i
COC(=O)CCCCCCCCCC[N+]1(C)CCCCC1 | i | i | i | i | 31 | i
Cc1nc2ccc(NS(=O)(=O)c3ccc(F)c(F)c3)cc2s1 | i | i | i | i | i | i
CCC(=O)Oc1ccc2ccccc2c1CNC(=O)c1ccccc1 | i | i | i | i | i | i
O=C(Nc1ccccc1O)c1ccc2c(c1)C(=O)N(c1ccccc1)C2=O | i | i | i | i | i | i
CC(=O)Nc1ccc(/C(C)=N/Nc2nc(Nc3cccc4ccccc34)nc(N3CCOCC3)n2)cc1 | i | i | i | 32.1 | i | i
COc1cc(C=O)ccc1OCCCOc1ccccc1C(=O)O | 31.6 | i | i | i | i | i
CCOC(=O)C1CCN(S(=O)(=O)CCNC(=O)c2ccc(F)cc2)CC1 | i | i | i | i | i | i
C[C@]12CCC(=O)C=C1CC[C@@H]1[C@@H]2CC[C@@]2(C)[C@H]1CC[C@@]21CCC(=O)O1 | i | i | i | i | 30 | i
